Legend:
[1] = biological target: T1, Ectonucleoside triphosphate diphosphohydrolase 2 (Homo sapiens) (UniProt Q9Y5L3); assay: Inhibition of recombinant human NTPDase2 transfected in COS-7 cells using ATP substrate at 100 uM relative to control; format: cell-based
T1 sequence (whole entry): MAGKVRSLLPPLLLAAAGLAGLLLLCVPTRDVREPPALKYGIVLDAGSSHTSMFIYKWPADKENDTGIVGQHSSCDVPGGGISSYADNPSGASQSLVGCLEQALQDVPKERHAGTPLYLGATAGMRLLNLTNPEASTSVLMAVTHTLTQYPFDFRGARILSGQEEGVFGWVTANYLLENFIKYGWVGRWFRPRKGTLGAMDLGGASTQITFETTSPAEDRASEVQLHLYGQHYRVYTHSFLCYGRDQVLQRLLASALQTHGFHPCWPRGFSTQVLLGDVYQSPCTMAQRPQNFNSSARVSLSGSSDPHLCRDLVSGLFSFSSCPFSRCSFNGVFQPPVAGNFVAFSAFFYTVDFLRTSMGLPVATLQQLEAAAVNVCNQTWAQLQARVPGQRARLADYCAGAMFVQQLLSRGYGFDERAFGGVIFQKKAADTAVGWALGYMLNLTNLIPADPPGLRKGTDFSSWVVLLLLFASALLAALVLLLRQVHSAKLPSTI
In short: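 Extracts of COS-7 cells expressing human NTPDase2, preincubated 3 min at 37 °C in 5 mM CaCl2/80 mM Tris pH 7.4; ATP and compound both 100 μM; stopped at 15 min with malachite green, Pi at 630 nm; ATP alone set as 100%; mean ± SD of three experiments in triplicate.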

[2] = Stability assessed as human compound hydrolysis; conditions: read-out: Drug degradation
[3] = biological target: T2, NTPDase1 (ectonucleoside triphosphate diphosphohydrolase 1) (Homo sapiens, UniProt P49961); assay: Stability assessed as human NTPDase1-mediated compound hydrolysis; format: ADME; conditions: human NTPDase1 enzyme, read-out: Drug degradation
T2 sequence (P49961 whole entry): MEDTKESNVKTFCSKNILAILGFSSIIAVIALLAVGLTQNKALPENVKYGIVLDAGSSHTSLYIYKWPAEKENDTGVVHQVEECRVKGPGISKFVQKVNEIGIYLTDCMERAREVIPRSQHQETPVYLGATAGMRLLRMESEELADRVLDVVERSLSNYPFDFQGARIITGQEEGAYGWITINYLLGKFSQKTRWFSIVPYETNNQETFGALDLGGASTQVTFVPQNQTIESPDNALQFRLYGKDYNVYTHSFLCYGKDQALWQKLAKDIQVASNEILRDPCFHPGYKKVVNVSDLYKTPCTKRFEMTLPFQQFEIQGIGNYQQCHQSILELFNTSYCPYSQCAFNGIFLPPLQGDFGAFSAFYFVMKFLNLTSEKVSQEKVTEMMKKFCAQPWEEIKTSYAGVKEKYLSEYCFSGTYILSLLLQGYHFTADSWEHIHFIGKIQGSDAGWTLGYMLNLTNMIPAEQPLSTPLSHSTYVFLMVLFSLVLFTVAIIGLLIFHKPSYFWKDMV
In short: (§1)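 Each analogue offered as substrate to recombinant human NTPDase (COS-7 transfected cell protein extracts) at 37 °C, pH 7.4 Ca2+/Tris medium, 15 min; Pi released measured by malachite green at 630 nm; hydrolysis expressed relative to ATP set as 100%; mean ± SD of three independent experiments, each in duplicate.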

[4] = biological target: T3, NTPDase2 (ectonucleoside triphosphate diphosphohydrolase 2) (Homo sapiens, UniProt Q9Y5L3); assay: Stability assessed as human NTPDase2-mediated compound hydrolysis; format: ADME; conditions: human NTPDase2 enzyme, read-out: Drug degradation; in short: as §1
T3 sequence (Q9Y5L3 whole entry): T1 sequence (whole entry)

[5] = biological target: T4, NTPDase3 (ectonucleoside triphosphate diphosphohydrolase 3) (Homo sapiens, UniProt O75355); assay: Stability assessed as human NTPDase3-mediated compound hydrolysis; format: ADME; conditions: human NTPDase3 enzyme, read-out: Drug degradation; in short: as §1
T4 sequence (O75355 whole entry): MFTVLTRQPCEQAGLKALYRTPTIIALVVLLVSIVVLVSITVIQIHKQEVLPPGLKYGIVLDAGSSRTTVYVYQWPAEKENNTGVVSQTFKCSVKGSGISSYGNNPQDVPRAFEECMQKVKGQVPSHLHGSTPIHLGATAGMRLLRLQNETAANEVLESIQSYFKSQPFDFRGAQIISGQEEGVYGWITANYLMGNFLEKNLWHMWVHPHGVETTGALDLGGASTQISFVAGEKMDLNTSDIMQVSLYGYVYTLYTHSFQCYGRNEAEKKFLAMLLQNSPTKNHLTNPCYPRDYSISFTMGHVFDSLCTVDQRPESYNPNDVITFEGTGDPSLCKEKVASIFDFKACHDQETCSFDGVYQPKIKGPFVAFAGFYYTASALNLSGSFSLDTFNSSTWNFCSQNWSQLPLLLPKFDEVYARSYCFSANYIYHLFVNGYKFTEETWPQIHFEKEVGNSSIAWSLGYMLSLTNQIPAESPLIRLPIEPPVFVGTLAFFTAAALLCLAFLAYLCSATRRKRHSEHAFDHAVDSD

[6] = biological target: T5, Ectonucleotide pyrophosphatase/phosphodiesterase family member 1 (Homo sapiens) (UniProt P22413); assay: Inhibition of human NPP1 using pNP-TMP substrate relative to control; conditions: concentration not given here
T5 sequence (whole entry): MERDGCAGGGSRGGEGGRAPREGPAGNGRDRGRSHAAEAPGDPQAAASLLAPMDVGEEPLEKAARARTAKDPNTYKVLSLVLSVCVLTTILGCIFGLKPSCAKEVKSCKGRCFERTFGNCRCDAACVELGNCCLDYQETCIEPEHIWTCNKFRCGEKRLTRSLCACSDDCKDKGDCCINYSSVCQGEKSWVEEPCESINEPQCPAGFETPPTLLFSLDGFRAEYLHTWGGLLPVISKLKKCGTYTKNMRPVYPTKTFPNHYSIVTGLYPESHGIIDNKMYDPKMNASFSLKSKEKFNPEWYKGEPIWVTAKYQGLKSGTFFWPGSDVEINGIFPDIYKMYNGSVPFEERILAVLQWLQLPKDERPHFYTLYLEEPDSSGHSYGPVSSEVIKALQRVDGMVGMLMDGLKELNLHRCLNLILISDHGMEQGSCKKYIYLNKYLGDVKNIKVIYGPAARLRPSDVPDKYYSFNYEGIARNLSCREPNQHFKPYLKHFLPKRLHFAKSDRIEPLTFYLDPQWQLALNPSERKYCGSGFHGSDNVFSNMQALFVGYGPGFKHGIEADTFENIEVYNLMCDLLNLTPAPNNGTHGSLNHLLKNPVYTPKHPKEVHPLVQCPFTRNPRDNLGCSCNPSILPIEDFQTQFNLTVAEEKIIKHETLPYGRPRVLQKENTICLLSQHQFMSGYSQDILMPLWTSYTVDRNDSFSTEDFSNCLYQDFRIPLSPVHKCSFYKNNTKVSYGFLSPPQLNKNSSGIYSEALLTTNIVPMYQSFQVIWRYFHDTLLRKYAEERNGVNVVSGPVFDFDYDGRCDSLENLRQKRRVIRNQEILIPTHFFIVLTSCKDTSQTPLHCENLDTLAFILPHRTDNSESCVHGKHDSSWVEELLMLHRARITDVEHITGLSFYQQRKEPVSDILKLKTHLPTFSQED
In short: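 Extract of COS-7 cells transfected with human NPP1, preincubated 3 min at 37 °C in 1 mM CaCl2, 140 mM NaCl, 5 mM KCl, 50 mM Tris pH 8.5; started with 100 μM pNP-TMP, compound 100 μM; p-nitrophenol read at 410 nm after 15 min; activity without compound = 100%; mean ± SD, three experiments in triplicate.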

[7] = biological target: T6, Ectonucleoside triphosphate diphosphohydrolase 2 (Homo sapiens, UniProt Q9Y5L3); assay: Inhibition of recombinant human NTPDase2 transfected in COS-7 cells using ATP substrate; format: cell-based
T6 sequence (Q9Y5L3 whole entry): T1 sequence (whole entry)

[8] = biological target: 5'-nucleotidase (Homo sapiens) (UniProt P21589); assay: Inhibition of AMPase activity of human ecto-5'-nucleotidase using AMP substrate relative to control; conditions: concentration not given here
In short: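 Human ecto-5′-nucleotidase in protein extracts of transfected COS-7 cells; 3 min preincubation at 37 °C in 5 mM CaCl2/80 mM Tris pH 7.4 (or Tris-Ringer); started with 100 μM AMP, compound also 100 μM; stopped after 15 min with malachite green, Pi read at 630 nm; activity without compound set as 100%; mean ± SD, three experiments in triplicate.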

5'-nucleotidase (Homo sapiens), sequence (P21589 whole entry): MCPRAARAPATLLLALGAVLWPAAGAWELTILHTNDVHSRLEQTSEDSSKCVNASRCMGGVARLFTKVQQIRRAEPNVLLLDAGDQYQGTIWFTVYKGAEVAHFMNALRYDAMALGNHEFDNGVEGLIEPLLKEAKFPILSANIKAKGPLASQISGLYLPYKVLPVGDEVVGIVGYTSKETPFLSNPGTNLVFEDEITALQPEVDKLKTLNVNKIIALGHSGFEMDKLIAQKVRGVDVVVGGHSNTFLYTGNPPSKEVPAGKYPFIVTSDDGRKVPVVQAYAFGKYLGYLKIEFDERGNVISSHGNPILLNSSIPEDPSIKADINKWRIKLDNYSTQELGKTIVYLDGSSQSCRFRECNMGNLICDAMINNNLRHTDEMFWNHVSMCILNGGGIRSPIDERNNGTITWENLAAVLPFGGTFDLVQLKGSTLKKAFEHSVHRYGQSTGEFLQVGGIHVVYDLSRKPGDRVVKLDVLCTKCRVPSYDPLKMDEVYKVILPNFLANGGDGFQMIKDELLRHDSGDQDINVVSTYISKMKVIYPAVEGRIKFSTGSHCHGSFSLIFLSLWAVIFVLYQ

Compound	inhibition [1] [%]	metabolised [2] [%]	metabolised [3] [%]	metabolised [4] [%]	metabolised [5] [%]	inhibition [6] [%]	IC50 [7] [µM]	Ki [7] [µM]	inhibition [8] [%]
O=P(O)(O)OC[C@H]1O[C@@H](n2cnc3c(N(Cc4ccccc4)Cc4ccccc4)ncnc32)[C@H](O)[C@@H]1O	10	5	6	3	10				
CN(C)c1ncnc2c1ncn2[C@@H]1O[C@H](COP(=O)(O)O)[C@@H](O)[C@H]1O		2	0	0	4				
Nc1ncnc2c1nnn2[C@@H]1O[C@H](COP(=O)(O)OP(=O)(O)OP(=O)(O)O)[C@@H](O)[C@H]1O			73	38.5					
CCN(CC)c1ncnc2c1ncn2[C@@H]1O[C@H](COP(=O)(O)OP(=O)(O)OP(=O)(O)O)[C@@H](O)[C@H]1O	42	20	22	0	2				
CCCCCCSc1nc(N)c2ncn([C@@H]3O[C@H](COP(=O)(O)OP(=O)(O)CP(=O)(O)O)[C@@H](O)[C@H]3O)c2n1	70		2.3	2.8	0.8	> 50	40	21	10
CN(C)c1ncnc2c1ncn2[C@@H]1O[C@H](COP(=O)(O)OP(=O)(O)OP(=O)(O)O)[C@@H](O)[C@H]1O			74	73					
CCCCCCSc1nc(N)c2nnn([C@@H]3O[C@H](COP(=O)(O)OP(=O)(O)OP(=O)(O)O)[C@@H](O)[C@H]3O)c2n1			44	11.5					
CNc1ncnc2c1ncn2[C@@H]1O[C@H](COP(=O)(O)OP(=O)(O)OP(=O)(O)O)[C@@H](O)[C@H]1O			87	77					
O=P(O)(O)OP(=O)(O)OP(=O)(O)OC[C@H]1O[C@@H](n2cnc3c(N(Cc4ccccc4)Cc4ccccc4)ncnc32)[C@H](O)[C@@H]1O	0	13	14	3	8				
